The list is not random: actives were taken first. Their share in the collection is about 2.2%.
DENV2 CPE – inhibitors of DENV2 cytopathic effect, primary screen, cell-based, plate reader, single concentration | CPE inhibition, % at 9.99 µM | AID 651640, 2012 | 1.7% of 350,000 active | DENV2-infected cells, cytopathic effect rescue; in the data active means CPE inhibition above about 20%, passing the limit was not always enough; inconclusive means no clear call, values can overlap the other calls; tested in BHK-21 cells
E-sel inducer – E-selectin induction in HUVECs, primary screen, imaging, HUVEC, immunofluorescence imaging, single point; 0.37% of 260,000 active; activation, % at 7.58 µM; normalized: neutral wells 0, TNF-alpha wells 100;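 active means mean E-selectin-positive cell signal at least 10% of the positive control, reached in at least 60% of replicates, without over 20% cell loss; inconclusive means no rule given, readout overlaps actives, possibly toxicity-flagged; inactive means the rest, including those meeting only one limit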
Target sequence (P16581 whole entry, looked up): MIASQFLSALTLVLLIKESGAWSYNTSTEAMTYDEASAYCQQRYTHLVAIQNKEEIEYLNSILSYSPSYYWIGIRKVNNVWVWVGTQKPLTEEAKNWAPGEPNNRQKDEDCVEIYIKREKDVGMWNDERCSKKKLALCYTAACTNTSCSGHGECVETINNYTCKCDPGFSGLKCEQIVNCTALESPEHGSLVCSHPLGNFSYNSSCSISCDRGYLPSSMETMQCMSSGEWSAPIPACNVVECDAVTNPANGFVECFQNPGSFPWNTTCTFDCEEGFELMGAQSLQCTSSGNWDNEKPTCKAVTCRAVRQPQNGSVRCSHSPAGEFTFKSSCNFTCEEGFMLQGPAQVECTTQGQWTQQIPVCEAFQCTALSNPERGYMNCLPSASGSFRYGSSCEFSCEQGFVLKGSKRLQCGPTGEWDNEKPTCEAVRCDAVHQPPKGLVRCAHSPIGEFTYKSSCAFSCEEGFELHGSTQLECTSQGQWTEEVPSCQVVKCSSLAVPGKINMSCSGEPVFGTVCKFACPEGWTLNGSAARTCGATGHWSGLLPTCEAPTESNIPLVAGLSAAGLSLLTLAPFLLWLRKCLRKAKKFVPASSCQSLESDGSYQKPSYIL
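Test system – human umbilical vein endothelial cells (HUVEC), E-selectin induction · Input – 3,000 HUVEC seeded per well · Buffer or medium – EGM-2, gelatin · Compound dosing – single-point compound dose · Detection – immunofluorescence imaging · Measure – percent E-selectin-positive cells · Controls – TNF-alpha high, DMSO low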
Statin myotox sup – suppressors of statin myotoxicity in C2C12 myotubes, primary screen, cell-based, single point, plate reader; C2C12 myotubes + simvastatin, ATP luminescence, 48 h; scaled: DMSO 0, geranylgeraniol control 100; rescue of ATP level, % at 7.49 µM; 0.78% of 330,000 active;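 active means mean ATP rescue above about 67%, or every replicate alone reaching that limit, limit read from the data, passing the limit was not always enough; inconclusive means no clear call, values can overlap the other calls; inactive means mean under the limit and some replicate under it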;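 further: myotubes were challenged with 10 µM simvastatin during compound exposure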
A number is an active result; i = inactive; ? = inconclusive; nt = no result given; ! = not confirmed by another sample.

SMILES	DENV2 CPE	E-sel inducer	Statin myotox sup
O=C(/C=C/c1ccccc1)NCCc1ccc2c(c1)OCCO2	59.2	nt	nt
CCNC(=O)[C@@H]1[C@@H](CO)[C@@H]2Cn3c(ccc(-c4cccnc4)c3=O)[C@@H]2N1Cc1ccc2c(c1)OCO2	i	i	i
C[C@H]1CN([C@@H](C)CO)S(=O)(=O)c2ccc(Br)cc2O[C@H]1CN(C)Cc1cccnc1	i	i	i
O=C(C[C@@H]1C[C@H]2c3cc(NS(=O)(=O)c4ccccc4)ccc3O[C@H]2[C@H](CO)O1)N1CCCCC1	i	i	i
O=C(C[C@@H]1C[C@@H]2c3cc(NC(=O)Cc4ccncc4)ccc3O[C@@H]2[C@@H](CO)O1)NCCN1CCCCC1	77.1	i	i
Cc1cccc(-c2ccc(C3[C@@H]4CN(C(=O)C5CCCC5)C[C@H]3N4)cc2)c1 (some centres undefined)	i	i	nt
C[C@@H]1CN([C@@H](C)CO)C(=O)c2cccc(NC(=O)c3ccc(-c4nccs4)cc3)c2O[C@@H]1CN(C)Cc1ccc2c(c1)OCO2	i	i	i
C[C@H](CO)N1C[C@H](C)[C@H](CN(C)C(=O)c2cc(-c3ccccc3)on2)OCc2cn(nn2)CCCC1=O	nt	i	i
COCC(=O)N1CCC2(CC1)CN(Cc1nccs1)[C@H](CO)c1c2c2ccc(OC)cc2n1C	i	i	nt
CO[C@H]1CN(C)C(=O)c2ccc(NS(=O)(=O)c3ccccc3)cc2OC[C@H](C)N(Cc2ccccn2)C[C@@H]1C	36	i	i
C[C@H]1CN([C@@H](C)CO)C(=O)c2cc(NS(C)(=O)=O)ccc2O[C@@H]1CN(C)Cc1ccc(Oc2ccccc2)cc1	i	i	i
CC1CCc2sc(C(=O)NN)cc2C1 (centres undefined)	i	nt	nt
C[C@H](CO)N1C[C@H](C)[C@@H](CN(C)S(=O)(=O)c2cn(C)cn2)Oc2c(NS(=O)(=O)c3ccccc3)cccc2C1=O	23!	i	i
O=C(Nc1ccc2c(c1)[C@@H]1C[C@H](CC(=O)N3CCc4ccccc4C3)O[C@H](CO)[C@@H]1O2)c1cccnc1	i	i	i
C[C@@H]1CN([C@H](C)CO)C(=O)c2cc(-c3cccc(C#N)c3)cnc2O[C@H]1CN(C)Cc1ccncc1	i	i	i
O=C(CCN1CCCCC1)NCC[C@@H]1CC[C@H](NC(=O)C2CCC2)[C@@H](CO)O1	45.7	i	i
C[C@@H](C(=O)NC1CCN(Cc2ccccc2)CC1)N1C(=O)N2CCc3c([nH]c4ccccc34)[C@@]2(C)C1=O	?	nt	i
C[C@@H]1CN([C@@H](C)CO)C(=O)c2cc(-c3ccc(F)cc3)cnc2O[C@H]1CN(C)CC1CCCC1	54	i	i
COC(=O)/C=C/c1cnc[nH]1	51	i	i
COc1cc(/C=C/c2cccc[n+]2C)ccc1OCC(=O)Nc1cccc(Cl)c1	25	i	i
COc1ccccc1CN1[C@@H]2CNC[C@H]1C2c1ccc(/C=C/c2ccccc2)cc1 (some centres undefined)	i	i	nt
OC(c1ccccc1)C(NCc1ccccc1)c1ccccc1 (centres undefined)	21	nt	i
O=C(C[C@H]1C=C[C@@H](NC(=O)c2ccncc2)[C@@H](CO)O1)NCC1CCCCC1	i	i	i
COc1ccc(NC(=O)N2C[C@H](O)COC[C@@H]3O[C@H](CC(=O)N4CCOCC4)CC[C@H]32)cc1	i	i	i
C[C@@H]1CN([C@H](C)CO)C(=O)c2cccc(NC(=O)C3CC3)c2O[C@@H]1CN(C)CC1CC1	i	77.2	i
SMILES	DENV2 CPE	E-sel inducer	Statin myotox sup
COc1cc(OC)cc(C(=O)Nc2ccc3nc4n(c(=O)c3c2)CCCC4)c1	119	nt	i
CNC[C@H]1Oc2ccc(NS(=O)(=O)c3ccc(F)cc3)cc2CC(=O)N([C@@H](C)CO)C[C@@H]1C	?	i	i
C[C@@H]1CN([C@@H](C)CO)C(=O)c2cc(NS(=O)(=O)c3ccc(F)cc3)ccc2O[C@@H](C)CCCCO[C@@H]1CN(C)C(=O)Nc1ccc(C(F)(F)F)cc1	i	nt	nt
C[C@@H](NC(=O)C[C@@H]1CC[C@@H](NC(=O)C2CCC2)[C@@H](CO)O1)c1ccccc1	i	i	i
COc1ccc(NC(=O)N(C)C[C@@H]2Oc3ccc(NS(=O)(=O)c4ccc(OC)cc4)cc3C(=O)N([C@@H](C)CO)C[C@@H]2C)cc1	i	i	i
CCS(=O)(=O)NCC[C@H]1CC[C@H](NC(=O)C2CCCCC2)[C@@H](CO)O1	nt	i	i
CCOC(=O)C1=CN2CCC[C@H]2CC1=O	63	i	i
C[C@H](CO)N1C[C@H](C)[C@@H](CN(C)S(=O)(=O)c2cccs2)Oc2c(NC(=O)c3cnccn3)cccc2C1=O	i	i	nt
O=C(Nc1ccc(S(=O)(=O)NC2=NCCCCC2)cc1)c1ccc(Cl)c([N+](=O)[O-])c1	?	nt	i
C[C@@H]1CN([C@@H](C)CO)C(=O)c2cccc(NC(=O)C3CC3)c2O[C@@H]1CN(C)CC1CC1	i	i	i
CCn1c(SCC(=O)Nc2nc(C)c(C(=O)OC)s2)nnc1C(C)C	nt	nt	82
CCC(=O)Nc1ccc2c(c1)C(=O)N(C)C[C@@H](OC)[C@H](C)CN(C(=O)c1ccccn1)[C@@H](C)CO2	27	i	i
COc1ccccc1N1C(=O)C2CCC(c3ccccc3)CC2C1=O (centres undefined)	23.3	nt	nt
COc1ccc(C#Cc2ccc([C@@H]3[C@@H](CO)N4CCCCN(S(=O)(=O)c5ccccc5)C[C@H]34)cc2)cc1	i	i	i
Cc1ccc(Nc2nc(N)nc(CN3CCCCCC3)n2)cc1	nt	nt	i
O=C(c1ccccc1F)N1CCC2CC1c1cc(N3CCCCC3)ccc12 (centres undefined)	42	nt	i
O=C(C[C@H]1CC[C@H]2[C@@H](COC[C@H](O)CN2C(=O)c2ccncc2)O1)Nc1ccc(-c2ccccc2)cc1	i	i	i
COC(=O)c1ccc(CSc2nc3cc(Cl)ccc3s2)o1	nt	nt	i
Cc1ccccc1-c1csc(C(C)(O)c2ccccc2)n1 (centres undefined)	31	i	i
COc1cc2c(cc1OC)C(c1ccccc1)NCC2 (centres undefined)	i	i	i
C/C=C/c1ccc([C@@H]2[C@H](CO)N(C(=O)Cc3ccncc3)[C@H]2CNC(C)=O)cc1	30.5	i	i
C[C@@H]1CN([C@@H](C)CO)C(=O)c2cccc(NC(=O)c3cnccn3)c2O[C@@H]1CN(C)S(=O)(=O)c1ccc(Cl)cc1	nt	i	nt
C[C@@H]1CCCCO[C@@H](CN(C)C(=O)Nc2ccc(C(F)(F)F)cc2)[C@@H](C)CN([C@H](C)CO)C(=O)c2cc(NS(=O)(=O)c3ccc(F)cc3)ccc2O1	i	nt	nt
COc1ccc(S(=O)(=O)N(C)C[C@H]2Oc3c(NS(C)(=O)=O)cccc3C(=O)N([C@H](C)CO)C[C@@H]2C)cc1	i	nt	nt
C[C@H](CO)N1C[C@H](C)[C@H](CN(C)Cc2ccc(C(=O)Nc3ccccc3N)cc2)Oc2ccc(NC(=O)Cn3cnnn3)cc2CC1=O	55.0	i	nt
CCc1nn(CCCC(=O)N2CCC(C)CC2)c(=O)c2cc3occc3n12	i	nt	i
Nc1nnc(SCc2nnc(-c3ccccc3)o2)s1	i	523	nt
C[C@H]1CN([C@@H](C)CO)C(=O)c2cc(C3=CCCCC3)cnc2O[C@@H]1CN(C)C(=O)Nc1ccccc1	i	i	i
C[C@H](CO)N1C[C@H](C)[C@@H](CN(C)C(=O)CN(C)C)Oc2cc(C3=CCCC3)ccc2S1(=O)=O	i	i	i
